# In ChEMBL document CHEMBL5576140, “Computational Design of Pore-Forming Peptides with Potent Antimicrobial and Anticancer Activities” (J Med Chem, 2024):
# Activity calls are given as the source filed them. The rule behind the calls is not given here.
# Tests used:
# K562 [1] = assay: pH-dependent anticancer activity against human K562 cells in PBS medium at 10 uM incubated for 1 hr; type: functional, cell-based
# In short: (§1)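 Cells cultured in RPMI, DMEM or PBS, each adjusted to pH 8, 7 or 6, plus one unadjusted (~7.6). Peptide at 10 μM for only 1 h, to limit pH drift from CO₂-bicarbonate buffering. Cell viability read. Controls were melittin, ampicillin and PBS. Two independent repetitions; effects analysed by ANOVA.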
# SUD4 = assay: Anti-cancer activity against human SU-DHL-4 cells incubated for 24 hrs by WST assay; type: functional, cell-based; conditions: SU-DHL-4, 24 h
# Klebsiella pneumoniae [2] = assay: Induction of outer membrane permeabilization in Klebsiella pneumoniae ATCC 13883 measured for 20 mins by NPN uptake assay; type: functional, organism-based
# In short: (§2)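 Outer-membrane permeabilization of Gram-negative bacteria read as rise in fluorescence of the lipophilic dye NPN, which enters only when outer-membrane integrity is compromised. Peptides applied at their MIC against the respective strain; polymyxin B and levofloxacin as reference antibiotics. Triplicates.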
# T-cell line = assay: Cytotoxicity against human T-lymphocytes assessed as deleterious effect upto 50 uM by flow cytometry; type: toxicity, cell-based
# In short: (§3)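 Whole blood from a healthy donor treated with peptides up to 50 μM; effect on B and T lymphocytes, granulocytes and monocytes assessed.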
# Escherichia coli [3] = assay: Induction of outer membrane permeabilization in Escherichia coli ATCC 11775 measured for 20 mins by NPN uptake assay; type: functional, organism-based
# HCT-116 [4] = assay: pH-dependent anticancer activity against human HCT-116 cells in RPMI medium at 10 uM incubated for 1 hr; type: functional, cell-based; in short: as §1
# HL-60 [5] = assay: pH-dependent anticancer activity against human HL-60 cells in RPMI medium at 10 uM incubated for 1 hr; type: functional, cell-based; in short: as §1
# MCF7 [6] = assay: Induction of apoptosis in human MCF7 cells in DMEM medium at pH 6 assessed as increase in cleaved PARP level at 10 uM; type: functional, cell-based
# In short: (§4)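 MCF-7 cells treated with peptides at pH 6; apoptosis detected by immunoblotting for cleaved PARP and cleaved caspase-3.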
# [7] = Stability in simulated pore POPC lipid bilayer membrane; type: physicochemical
# In short: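 Coarse-grained MD with the "scaled" Martini force field, peptides in POPC membrane, 51 μs. Counts transmembrane peptides at 51 μs. Water beads within 2 nm vertically of membrane centre and peptide–peptide interaction energy averaged over 48–51 μs. Contacts (salt bridge or stacking) scored below 0.8 nm and called stable if present ≥50% of the time.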
# Pseudomonas aeruginosa [8] = assay: Depolarization of cytoplasmic membrane in Pseudomonas aeruginosa PAO1 at MIC measured for 45 mins by DiSC3-(5) dye based assay; type: functional, organism-based
# In short: (§5)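 Bacteria loaded with membrane-potential dye DiSC3-(5), then treated with peptide at its MIC for the respective strain; depolarization read as rise in dye fluorescence; polymyxin B and levofloxacin as reference antibiotics.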
# HCT-116 [9] = assay: pH-dependent anticancer activity against human HCT-116 cells in DMEM medium at 10 uM incubated for 1 hr; type: functional, cell-based; in short: as §1
# MCF7 [10] = assay: pH-dependent anticancer activity against human MCF7 cells in RPMI medium at 10 uM incubated for 1 hr; type: functional, cell-based; in short: as §1
# MCF7 [11] = assay: Induction of apoptosis in human MCF7 cells in DMEM medium at pH 6 assessed as increase in cleaved capase-3 level at 10 uM; type: functional, cell-based; in short: as §4
# Monocyte = assay: Cytotoxicity against human monocytes assessed as deleterious effect upto 50 uM by flow cytometry; type: toxicity, cell-based; in short: as §3
# Enterococcus faecium = assay: Depolarization of cytoplasmic membrane in Enterococcus faecium ATCC 700221 at MIC measured for 45 mins by DiSC3-(5) dye based assay; type: functional, organism-based; in short: as §5
# [12] = Toxicity in neutropenic CD-1 mouse deep thigh infection model infected with Acinetobacter baumannii ATCC 19606 assessed as body weight change at 1.33 mg/kg, ip measured after 4 days; type: organism-based; conditions: in vivo, 96 h, time 4 day
# In short: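 Neutropenic mice infected intramuscularly in the right thigh with 10⁶ cells per mL of A. baumannii ATCC 19606. […] Body weight monitored for toxicity. Euthanasia 4 days post-infection (day 8). n = 6 per group, from three inocula.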
# HL-60 [13] = assay: pH-dependent anticancer activity against human HL-60 cells in PBS medium at 10 uM incubated for 1 hr; type: functional, cell-based; in short: as §1
# Staphylococcus aureus = assay: Depolarization of cytoplasmic membrane in Staphylococcus aureus ATCC 12600 at MIC measured for 45 mins by DiSC3-(5) dye based assay; type: functional, organism-based; in short: as §5
# HCT-116 [14] = assay: pH-dependent anticancer activity against human HCT-116 cells in PBS medium at 10 uM incubated for 1 hr; type: functional, cell-based; in short: as §1
# HL-60 [15] = assay: Anti-cancer activity against human HL-60 cells at 10 uM incubated for 30 mins; type: functional, cell-based
# B cell = assay: Cytotoxicity against human B-lymphocytes assessed as deleterious effect upto 50 uM by flow cytometry; type: toxicity, cell-based; in short: as §3
# [16] = Anti-cancer activity against human MEC-1 cells incubated for 24 hrs by WST assay; type: functional, cell-based; conditions: MEC1, 24 h
# Acinetobacter baumannii [17] = assay: Depolarization of cytoplasmic membrane in Acinetobacter baumannii ATCC 19606 at MIC measured for 45 mins by DiSC3-(5) dye based assay; type: functional, organism-based; in short: as §5
# K562 [18] = assay: pH-dependent anticancer activity against human K562 cells in DMEM medium at 10 uM incubated for 1 hr; type: functional, cell-based; in short: as §1
# HL-60 [19] = assay: pH-dependent anticancer activity against human HL-60 cells in DMEM medium at 10 uM incubated for 1 hr; type: functional, cell-based; in short: as §1
# Acinetobacter baumannii [20] = assay: Anti-infective activity against Acinetobacter baumannii ATCC 19606 infected in neutropenic CD-1 mouse deep thigh infection model assessed as reduction in bacterial load at 1.33 mg/kg, ip measured after 4 days; type: functional, organism-based; conditions: time 4.0 day
# In short: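 Neutropenic mice infected intramuscularly in right thigh with 10⁶ cells per mL A. baumannii ATCC 19606; single intraperitoneal peptide dose at 10× MIC; bacterial load determined 4 days after treatment (euthanized day 8); n = 6 per group from three inocula; one-way ANOVA with Dunnett's test versus untreated.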
# Pseudomonas aeruginosa [21] = assay: Induction of outer membrane permeabilization in Pseudomonas aeruginosa PAO1 measured for 20 mins by NPN uptake assay; type: functional, organism-based; in short: as §2
# MCF7 [22] = assay: pH-dependent anticancer activity against human MCF7 cells in PBS medium at 10 uM incubated for 1 hr; type: functional, cell-based; in short: as §1
# MCF7 [23] = assay: pH-dependent anticancer activity against human MCF7 cells in DMEM medium at 10 uM incubated for 1 hr; type: functional, cell-based; in short: as §1
# [24] = Toxicity against reconstructed human skin model assessed as tissue viability at 50 uM incubated for 1 hr followed by compound washout measured after 42 hrs by MTT assay; type: tissue-based, Skin of body; conditions: read-out: Activity
# In short: (§6)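 Reconstructed human epidermis with stratum corneum, per OECD TG 439 skin irritation guideline. Tissues exposed 1 h to peptide at 50 μM, then 42 h post-treatment incubation. Viability read by MTT. Controls were SDS and melittin.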
# [25] = Anti-cancer activity against human NHDF cells incubated for 72 hrs by Cell Titer Glo assay; type: toxicity, cell-based
# Escherichia coli [26] = assay: Depolarization of cytoplasmic membrane in Escherichia coli ATCC 11775 at MIC measured for 45 mins by DiSC3-(5) dye based assay; type: functional, organism-based; in short: as §5
# K562 [27] = assay: pH-dependent anticancer activity against human K562 cells in RPMI medium at 10 uM incubated for 1 hr; type: functional, cell-based; in short: as §1
# Acinetobacter baumannii [28] = assay: Induction of outer membrane permeabilization in Acinetobacter baumannii ATCC 19606 measured for 20 mins by NPN uptake assay; type: functional, organism-based
# Staphylococcus carnosus = assay: Antimicrobial activity against Staphylococcus carnosus CCM 4838T incubated for 24 hrs by broth microdilution assay; type: functional
# [29] = Cytotoxicity against human granulocytes assessed as deleterious effect upto 50 uM by flow cytometry; type: toxicity, cell-based; conditions: granulocyte; in short: as §3
# Klebsiella pneumoniae [30] = assay: Depolarization of cytoplasmic membrane in Klebsiella pneumoniae ATCC 13883 at MIC measured for 45 mins by DiSC3-(5) dye based assay; type: functional, organism-based; in short: as §5
# [31] = Toxicity against reconstructed human skin model assessed as irritation at 50 uM incubated for 1 hr followed by compound washout measured after 42 hrs by MTT assay; type: tissue-based, Skin of body; in short: as §6
# MOLM-13 = assay: Anti-cancer activity against human MOLM-13 cells incubated for 24 hrs by WST assay; type: functional, cell-based; conditions: MOLM-13, 24 h
substance,measurement,setting,value
H-HHHHLKKILKKLFQFINQLDNQLQDIHHHH-OH,Activity,K562 [1],Active
same,IC50,SUD4,1000 nM
same,Activity,Klebsiella pneumoniae [2],Active
same,Activity,T-cell line,Non-Toxic
same,Activity,Escherichia coli [3],Active
same,Activity,HCT-116 [4],Active
same,Activity,HL-60 [5],Active
same,Activity,MCF7 [6],Active
same,Stability,[7],Stable
same,Activity,Pseudomonas aeruginosa [8],Active
same,Activity,HCT-116 [9],Active
same,Activity,MCF7 [10],Active
same,Activity,MCF7 [11],Active
same,Activity,Monocyte,Non-Toxic
same,Activity,Enterococcus faecium,Active
same,Activity,[12],Non-Toxic
same,Activity,HL-60 [13],Active
same,Activity,Staphylococcus aureus,Active
same,Activity,HCT-116 [14],Active
same,Activity,HL-60 [15],Active
same,Activity,B cell,Non-Toxic
same,IC50,[16],1000 nM
same,Activity,Acinetobacter baumannii [17],Active
same,Activity,K562 [18],Active
same,Activity,HL-60 [19],Active
same,Activity,Acinetobacter baumannii [20],inactive
same,Activity,Pseudomonas aeruginosa [21],Active
same,Activity,MCF7 [22],Active
same,Activity,MCF7 [23],Active
same,"viability at 1 h, 50 µM",[24],100%
same,IC50 at 72 h,[25],> 200000 nM
same,Activity,Escherichia coli [26],Active
same,Activity,K562 [27],Active
same,Activity,Acinetobacter baumannii [28],inactive
same,MIC,Staphylococcus carnosus,> 50 µM
same,Activity,[29],Non-Toxic
same,Activity,Klebsiella pneumoniae [30],Active
same,Activity,[31],Non-Toxic
same,IC50,MOLM-13,1000 nM
